Results taken from ChEMBL document CHEMBL1129534, “Antitumor agents. 163. Three-dimensional quantitative structure-activity relationship study of 4'-O-demethylepipodophyllotoxin analogs using the modified CoMFA/q2-GRS approach” (J Med Chem, 1996).

Molecular target: DNA topoisomerase II (Homo sapiens) (UniProt P11388+Q02880)
Experiment: Compound tested for ability to form a cellular covalent topoisomerase II-DNA complex.
Assay type: functional
Outline: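 Read-out is intracellular covalent topoisomerase II–DNA complex formation, scored as the percentage of cellular protein–DNA complex formed (PCPDCF). For CoMFA modelling the values were transformed to ln(PCPDCF + 1).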

| Protein-DNA complex formation [%] | SMILES |
| --- | --- |
| 69.7 | CCCN[C@@H]1c2cc3c(cc2[C@@H](c2cc(OC)c(O)c(OC)c2)[C@H]2C(=O)OC[C@@H]21)OCO3 |
| 15 | COc1cc([C@@H]2c3cc4c(cc3[C@@H](Nc3cc([N+](=O)[O-])ccc3O)[C@H]3COC(=O)[C@H]23)OCO4)cc(OC)c1O |
| 21 | COc1cc([C@@H]2c3cc4c(cc3[C@@H](Nc3cc(C(F)(F)F)cc(C(F)(F)F)c3)[C@H]3COC(=O)[C@H]23)OCO4)cc(OC)c1O |
| 128 | COc1cc([C@@H]2c3cc4c(cc3[C@@H](NC(=O)c3ccccc3F)[C@H]3COC(=O)[C@H]23)OCO4)cc(OC)c1O |
| 137 | COc1cc([C@@H]2c3cc4c(cc3[C@@H](Nc3cccc(C#N)c3)[C@H]3COC(=O)[C@H]23)OCO4)cc(OC)c1O |
| 177 | COc1cc([C@@H]2c3cc4c(cc3[C@@H](NC(=O)c3ccccc3)[C@H]3COC(=O)[C@H]23)OCO4)cc(OC)c1O |
| 94 | COc1cc([C@@H]2c3cc4c(cc3[C@@H](OC(=O)c3ccc(N)cc3)[C@H]3COC(=O)[C@H]23)OCO4)cc(OC)c1O |
| 36.4 | COc1cc([C@@H]2c3cc4c(cc3[C@@H](N)[C@H]3COC(=O)[C@H]23)OCO4)cc(OC)c1O |
| 180 | COc1ccc(N[C@@H]2c3cc4c(cc3[C@@H](c3cc(OC)c(O)c(OC)c3)[C@H]3C(=O)OC[C@@H]32)OCO4)cc1OC |
| 191 | COc1cc([C@@H]2c3cc4c(cc3[C@@H](NCc3cccc(N)c3)[C@H]3COC(=O)[C@H]23)OCO4)cc(OC)c1O |
| 167 | COc1cc([C@@H]2c3cc4c(cc3[C@@H](NC[C@H](C)O)[C@H]3COC(=O)[C@H]23)OCO4)cc(OC)c1O |
| 150 | COc1cc([C@@H]2c3cc4c(cc3[C@@H](Nc3cccc(C(C)=O)c3)[C@H]3COC(=O)[C@H]23)OCO4)cc(OC)c1O |
| 290 | COc1cc([C@@H]2c3cc4c(cc3[C@@H](Nc3cccc(O)c3)[C@H]3COC(=O)[C@H]23)OCO4)cc(OC)c1O |

| SMILES | Protein-DNA complex formation [%] |
| --- | --- |
| COc1cc([C@@H]2c3cc4c(cc3[C@H](NCCO)[C@H]3COC(=O)[C@H]23)OCO4)cc(OC)c1O | 0 |
| COc1cc([C@@H]2c3cc4c(cc3[C@@H](NC(=O)c3cccc(C#N)c3)[C@H]3COC(=O)[C@H]23)OCO4)cc(OC)c1O | 149 |
| COc1cc([C@@H]2c3cc4c(cc3[C@@H](Nc3ccc(Cl)cc3)[C@H]3COC(=O)[C@H]23)OCO4)cc(OC)c1O | 99 |
| COc1cc([C@@H]2c3cc4c(cc3[C@@H](Nc3cccc(F)c3)[C@H]3COC(=O)[C@H]23)OCO4)cc(OC)c1O | 158 |
| COc1cc([C@@H]2c3cc4c(cc3[C@@H](NCc3ccc(F)cc3)[C@H]3COC(=O)[C@H]23)OCO4)cc(OC)c1O | 169 |
| COc1cc([C@@H]2c3cc4c(cc3[C@@H](Nc3ccccc3F)[C@H]3COC(=O)[C@H]23)OCO4)cc(OC)c1O | 121 |
| COc1cc([C@@H]2c3cc4c(cc3[C@@H](NC(=O)c3ccc(C#N)cc3)[C@H]3COC(=O)[C@H]23)OCO4)cc(OC)c1O | 159 |
